Experimental data from ChEMBL document CHEMBL4152343, “Design, Synthesis, and Pharmacological Evaluation of Second-Generation Tetrahydroisoquinoline-Based CXCR4 Antagonists with Favorable ADME Properties” (J Med Chem, 2018).

What was measured:
[1] = target: Muscarinic acetylcholine receptor; experiment: Antagonist activity at mAChR in human CCRF-CEM cells assessed as inhibition of acetylcholine-induced calcium release preincubated for 25 mins followed by acetylcholine stimulation and measured for 90 secs by calcium flux assay; assay type: functional, cell-based
In short: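 Endogenous muscarinic receptors in CCRF-CEM cells (HBSS/HEPES/BSA buffer, 40,000 cells/well, dye-loaded 30 min at 37°C). Calcium flux recorded 90 s by FDSS. IC50 by 4-parameter logistic fit against an internal control compound; duplicate wells, single experiment.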

[2] = target: Cytochrome P450 3A4 (Homo sapiens, UniProt P08684); experiment: Inhibition of human CYP3A4; assay type: ADME
[3] = target: T1, C-X-C chemokine receptor type 4 (Homo sapiens, UniProt P61073); experiment: Agonist activity at CXCR4 in human CCRF-CEM cells assessed as induction of calcium release incubated for 25 mins by calcium flux assay; assay type: functional, cell-based
In short: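 CCRF-CEM T lymphoblasts (endogenous CXCR4) in HBSS/20 mM HEPES/0.1% fatty-acid-free BSA, 40,000 cells/well, dye-loaded 30 min at 37°C, then 15 min at room temperature. Compounds added at final 25,000–0.423 nM (0.5% DMSO) and calcium flux read by FDSS for 90 s.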

[4] = target: Cytochrome P450 2D6 (Homo sapiens, UniProt P10635); experiment: Inhibition of recombinant human CYP2D6 expressed in insect cells microsomes using AMMC as substrate preincubated for 30 mins followed by NADP addition and measured after 45 mins by fluorescence analysis; assay type: ADME
[5] = target: T1, C-X-C chemokine receptor type 4; experiment: Antagonist activity at CXCR4 in human CCRF-CEM cells assessed as inhibition of SDF-1alpha-induced calcium release preincubated for 25 mins followed by SDF-1alpha stimulation and measured for 90 secs by calcium flux assay; assay type: functional, cell-based
[6] = Metabolic stability in mouse liver microsomes assessed as parent compound remaining after 10 mins by LC-MS/MS analysis; assay type: ADME, microsome; conditions: read-out: Stability
In short: (§1)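 Compound depletion measured by LC/MS/MS after 10 min at 37 °C in liver microsome preparations (CYP450 and other NADP-dependent enzymes). Values are % of compound remaining; duplicates in a single experiment.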

[7] = Permeability of compound at pH 7.4 by PAMPA; assay type: ADME; conditions: read-out: permeability
In short: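 Compound from 10 mM DMSO stock diluted 1:100 to 100 µM (1% DMSO) in pH 7.4 or pH 5.5 donor buffer, then filtered. Lipid-coated filter membrane with pH 7.4 acceptor buffer; incubated 4 h at room temperature. UV plate reading gives Pc. Duplicates in two independent experiments unless noted.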

[8] = Metabolic stability in human liver microsomes assessed as parent compound remaining after 10 mins by LC-MS/MS analysis; assay type: ADME, microsome; conditions: read-out: Stability; in short: as §1

Cytochrome P450 3A4, sequence (P08684 whole entry): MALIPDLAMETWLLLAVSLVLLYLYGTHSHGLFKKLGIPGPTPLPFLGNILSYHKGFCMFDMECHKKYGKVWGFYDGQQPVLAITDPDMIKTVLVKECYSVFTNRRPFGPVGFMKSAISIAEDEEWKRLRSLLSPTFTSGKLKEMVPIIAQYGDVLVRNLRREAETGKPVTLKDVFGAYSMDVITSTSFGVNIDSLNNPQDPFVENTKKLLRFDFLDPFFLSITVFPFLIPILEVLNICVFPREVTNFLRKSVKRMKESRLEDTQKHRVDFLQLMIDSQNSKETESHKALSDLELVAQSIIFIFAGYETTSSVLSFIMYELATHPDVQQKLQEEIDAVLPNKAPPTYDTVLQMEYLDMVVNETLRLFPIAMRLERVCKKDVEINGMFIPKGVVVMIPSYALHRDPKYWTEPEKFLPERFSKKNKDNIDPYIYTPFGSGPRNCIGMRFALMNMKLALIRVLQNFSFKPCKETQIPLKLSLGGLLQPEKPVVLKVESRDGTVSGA
Cytochrome P450 2D6, sequence (P10635 whole entry): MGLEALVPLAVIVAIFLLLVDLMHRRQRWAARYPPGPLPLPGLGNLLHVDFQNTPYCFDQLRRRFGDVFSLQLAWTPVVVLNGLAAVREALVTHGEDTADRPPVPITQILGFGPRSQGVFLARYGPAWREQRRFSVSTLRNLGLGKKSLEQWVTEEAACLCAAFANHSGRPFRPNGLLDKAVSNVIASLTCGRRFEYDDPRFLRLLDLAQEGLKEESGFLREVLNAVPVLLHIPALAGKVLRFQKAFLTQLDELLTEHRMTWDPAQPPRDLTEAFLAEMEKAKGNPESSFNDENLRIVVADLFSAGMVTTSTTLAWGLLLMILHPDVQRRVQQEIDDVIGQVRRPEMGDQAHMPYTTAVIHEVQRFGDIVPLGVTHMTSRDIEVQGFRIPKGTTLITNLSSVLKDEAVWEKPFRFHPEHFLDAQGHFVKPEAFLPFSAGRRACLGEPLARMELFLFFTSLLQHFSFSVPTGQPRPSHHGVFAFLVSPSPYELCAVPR
T1 sequence (P61073 whole entry): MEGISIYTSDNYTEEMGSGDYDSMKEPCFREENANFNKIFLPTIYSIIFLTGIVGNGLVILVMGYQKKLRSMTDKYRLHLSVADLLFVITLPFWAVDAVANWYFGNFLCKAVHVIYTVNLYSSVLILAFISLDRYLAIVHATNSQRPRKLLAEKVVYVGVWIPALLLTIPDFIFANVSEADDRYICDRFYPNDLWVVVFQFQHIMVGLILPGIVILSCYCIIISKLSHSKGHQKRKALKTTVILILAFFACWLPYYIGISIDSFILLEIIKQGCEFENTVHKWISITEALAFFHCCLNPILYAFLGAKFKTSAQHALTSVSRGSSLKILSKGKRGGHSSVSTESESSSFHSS

SMILES | IC50 [1] [µM] | IC50 [2] [µM] | EC50 [3] [µM] | IC50 [4] [µM] | IC50 [5] [µM] | remaining at 10 min [6] [%] | Papp [7] [×10⁻⁶ cm/s] | remaining at 10 min [8] [%]
CN(C[C@H]1Cc2c(cccc2N2CCNC(C)(C)C2)CN1)[C@H]1CCCc2cccnc21 | 17.9 | > 20 | > 30 | > 20 | – | 44 | – | 100
Cc1ccc(CN(C)C[C@H]2Cc3c(cccc3N3CCNCC3)CN2)nc1 | 9.56 | > 20 | > 30 | 100 | – | – | 22.5 | 76.8
Cc1cccnc1CN(C)C[C@H]1Cc2c(cccc2N2CCNCC2)CN1 | 11.1 | 1.42 | > 30 | 100 | – | – | 19.3 | 69.2
C[C@@H]1CN(c2cccc3c2C[C@H](CN(C)[C@H]2CCCc4cccnc42)NC3)C[C@H](C)N1 | > 33.3 | > 20 | > 30 | > 20 | 0.061 | 85.6 | 3.9 | 100
CCN(C[C@H]1Cc2c(cccc2N2CCNCC2)CN1)[C@H]1CCCc2cccnc21 | 8.6 | > 20 | > 30 | > 20 | 0.0148 | 53.8 | 7.5 | 79.1
CN(C[C@H]1Cc2c(cccc2N2C[C@@H]3C[C@H]2CN3)CN1)[C@H]1CCCc2cccnc21 | > 16.7 | > 20 | > 30 | > 20 | 0.146 | 36.3 | – | 100
c1cnc2c(c1)CCC[C@@H]2N(CC1CCCCC1)C[C@H]1Cc2c(cccc2N2CCNCC2)CN1 | > 33.3 | 1.78 | > 30 | 5.72 | 0.715 | 85.6 | 0.9 | 81.6
CN(C[C@H]1Cc2c(cccc2N2CCN3CCC[C@H]3C2)CN1)[C@H]1CCCc2cccnc21 | > 16.7 | > 20 | > 30 | > 20 | – | 40.1 | 16.7 | 36.6
CN(C[C@@H]1Cc2c(cccc2N2CCNCC2)CN1)[C@H]1CCCc2cccnc21 | 2.1 | > 20 | > 30 | > 20 | 0.313 | 54.6 | 0.4 | 94.2

Other lines, results leading:

IC50 [1] [µM] | IC50 [2] [µM] | EC50 [3] [µM] | IC50 [4] [µM] | IC50 [5] [µM] | remaining at 10 min [6] [%] | Papp [7] [×10⁻⁶ cm/s] | remaining at 10 min [8] [%] | SMILES
5.6 | > 20 | > 30 | 14.2 | 0.154 | 83.7 | 0.1 | 90.3 | COCCN(C[C@H]1Cc2c(cccc2N2CCNCC2)CN1)[C@H]1CCCc2cccnc21
> 16.7 | > 20 | > 30 | 8.13 | 0.0169 | 15.1 | 14.3 | 56.6 | CC(C)N1CCN(c2cccc3c2C[C@H](CN(C)[C@H]2CCCc4cccnc42)NC3)CC1
> 16.7 | > 20 | > 30 | > 20 | – | 50.8 | 72.5 | 83.1 | CN(C[C@H]1Cc2c(cccc2N2CCN(C3COC3)CC2)CN1)[C@H]1CCCc2cccnc21
3.16 | > 20 | > 30 | 12 | 0.0322 | 87.4 | 2.65 | 100 | CCCN(C[C@H]1Cc2c(cccc2N2CCNCC2)CN1)[C@H]1CCCc2cccnc21
> 16.7 | > 20 | > 30 | > 20 | 0.171 | 41.7 | 36.4 | 83.3 | CN1CCN(c2cccc3c2C[C@H](CN(C)[C@H]2CCCc4cccnc42)N(C)C3)CC1
> 33.3 | > 20 | > 30 | > 20 | – | 17 | 99.6 | 75.8 | CN1CCN(c2cccc3c2C[C@H](CN(C)[C@H]2CCCc4cccnc42)NC3)CC1
> 33.3 | 5.62 | > 30 | 8.45 | – | 76.6 | – | 68.6 | FC1(F)CCC(CN(C[C@H]2Cc3c(cccc3N3CCNCC3)CN2)[C@H]2CCCc3cccnc32)CC1
> 16.7 | > 20 | > 30 | > 20 | – | – | 0.9 | 100 | Cc1cnc2c(c1)CCC[C@@H]2N(C)C[C@H]1Cc2c(cccc2N2CCNCC2)CN1
> 16.7 | > 20 | > 30 | > 20 | – | 95.9 | – | 100 | CN(C[C@H]1Cc2c(cccc2N2C[C@H]3C[C@@H]2CN3)CN1)[C@H]1CCCc2cccnc21
26.3 | > 20 | > 30 | > 20 | – | 100 | 0.3 | 100 | CN1Cc2cccc(N3CCNCC3)c2C[C@@H]1CN(C)[C@H]1CCCc2cccnc21
> 16.7 | > 20 | > 30 | > 20 | – | – | 32.3 | 67.8 | CN1CCN(c2cccc3c2C[C@H](CN2CCC[C@H]4CCc5cccnc5[C@H]42)NC3)CC1
15.4 | > 20 | > 30 | > 20 | – | – | – | – | Cc1cnc(CN(C)C[C@H]2Cc3c(cccc3N3CCNCC3)CN2)c(C)c1
21.6 | > 20 | > 30 | 8.57 | – | 88.3 | 8.7 | 82.1 | c1cnc2c(c1)CCC[C@@H]2N(CC1CC1)C[C@H]1Cc2c(cccc2N2CCNCC2)CN1
15.1 | > 20 | > 30 | > 20 | – | 39.6 | 14.2 | 24.6 | C[C@@H]1CN(c2cccc3c2C[C@H](CN(C)[C@H]2CCCc4cccnc42)NC3)C[C@H](C)N1C
